From PubChem BioAssay
Compounds with a hit are over-represented: about 2.6% of the library has one in this group of screens.
Myeloid diff 2 – compounds promoting myeloid differentiation; ER-HoxA9 myeloid progenitors, lysozyme-GFP differentiation, flow cytometry; calls only at 10 µM; actives 1% (n = 360,000); AID 624256;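 active = normalized GFP-positive differentiation at or above the plate's own cutoff, the solvent-only control mean plus 3 SD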;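 note: cells exposed to compound for four days before flow analysis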
T cell modulator – T cell immune modulation candidate; AID 2052; 2C CD8+ T cell-vesicle binding, flow cytometry; stronger effect = lower value; actives 0.068% (n = 330,000); response (vesicle binding), % at 7 µM;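 active = response, share of CD8 T cells binding vesicles, and their 90th percentile fluorescence all below set limits, cut at about 80% in these data, passing the limit was not always enough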;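 note: values below 100% mean blocked vesicle binding to the CD8+ T cells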
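Also added: QL9-peptide-loaded Drosophila micro-vesicles bearing Ld, ICAM-1 and B7-1; Test system: purified 2C TCR transgenic mouse naive CD8+ T cells; Measured by: cytometric PE anti-B7-1 and Alexa647 anti-CD8 signals after 1% paraformaldehyde fixation; Timing: binding step 1.5 h, 37 °C, antibody labelling 20 min, ice.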
Rin1-Abl PPI inh – inhibitors of human Rin1-Abl protein interaction | TR-FRET Rin1/Abl binding, biochemical | AID 588664 | actives 0.4% (n = 360,000) | inhibition, % at 7.35 µM; in the data active = inhibition above about 5%, passing the limit was not always enough
Target sequence (P00519 whole entry, looked up): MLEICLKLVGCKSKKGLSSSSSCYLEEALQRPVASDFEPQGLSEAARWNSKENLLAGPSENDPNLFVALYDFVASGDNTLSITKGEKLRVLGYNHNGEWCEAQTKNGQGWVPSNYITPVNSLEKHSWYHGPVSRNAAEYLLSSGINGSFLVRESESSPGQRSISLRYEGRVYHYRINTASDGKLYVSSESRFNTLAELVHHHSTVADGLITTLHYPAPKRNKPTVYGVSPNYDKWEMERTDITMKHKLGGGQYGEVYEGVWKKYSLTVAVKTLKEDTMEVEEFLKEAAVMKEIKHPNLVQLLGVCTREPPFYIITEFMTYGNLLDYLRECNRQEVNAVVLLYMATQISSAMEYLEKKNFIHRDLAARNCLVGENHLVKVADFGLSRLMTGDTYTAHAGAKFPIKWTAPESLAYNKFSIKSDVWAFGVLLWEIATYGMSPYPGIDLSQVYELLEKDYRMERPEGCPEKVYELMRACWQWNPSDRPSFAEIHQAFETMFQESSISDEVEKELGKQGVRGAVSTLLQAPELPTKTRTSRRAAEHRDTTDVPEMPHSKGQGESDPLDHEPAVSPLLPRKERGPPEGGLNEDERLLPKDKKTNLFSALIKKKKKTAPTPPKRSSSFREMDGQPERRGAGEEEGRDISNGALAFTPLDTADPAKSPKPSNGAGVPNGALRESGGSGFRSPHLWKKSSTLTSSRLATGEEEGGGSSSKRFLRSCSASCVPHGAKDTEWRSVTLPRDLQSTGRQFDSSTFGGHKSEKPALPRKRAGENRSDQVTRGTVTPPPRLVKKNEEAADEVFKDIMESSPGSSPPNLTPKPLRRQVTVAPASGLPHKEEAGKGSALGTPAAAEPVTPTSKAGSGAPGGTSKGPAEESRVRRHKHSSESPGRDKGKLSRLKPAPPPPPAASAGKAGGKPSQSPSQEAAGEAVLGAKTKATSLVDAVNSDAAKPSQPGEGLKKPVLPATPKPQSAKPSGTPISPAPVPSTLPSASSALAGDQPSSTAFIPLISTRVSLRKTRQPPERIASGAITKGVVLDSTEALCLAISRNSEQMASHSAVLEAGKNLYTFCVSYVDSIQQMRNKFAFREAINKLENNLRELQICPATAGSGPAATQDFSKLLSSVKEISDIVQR
Target sequence (Q13671 whole entry, looked up): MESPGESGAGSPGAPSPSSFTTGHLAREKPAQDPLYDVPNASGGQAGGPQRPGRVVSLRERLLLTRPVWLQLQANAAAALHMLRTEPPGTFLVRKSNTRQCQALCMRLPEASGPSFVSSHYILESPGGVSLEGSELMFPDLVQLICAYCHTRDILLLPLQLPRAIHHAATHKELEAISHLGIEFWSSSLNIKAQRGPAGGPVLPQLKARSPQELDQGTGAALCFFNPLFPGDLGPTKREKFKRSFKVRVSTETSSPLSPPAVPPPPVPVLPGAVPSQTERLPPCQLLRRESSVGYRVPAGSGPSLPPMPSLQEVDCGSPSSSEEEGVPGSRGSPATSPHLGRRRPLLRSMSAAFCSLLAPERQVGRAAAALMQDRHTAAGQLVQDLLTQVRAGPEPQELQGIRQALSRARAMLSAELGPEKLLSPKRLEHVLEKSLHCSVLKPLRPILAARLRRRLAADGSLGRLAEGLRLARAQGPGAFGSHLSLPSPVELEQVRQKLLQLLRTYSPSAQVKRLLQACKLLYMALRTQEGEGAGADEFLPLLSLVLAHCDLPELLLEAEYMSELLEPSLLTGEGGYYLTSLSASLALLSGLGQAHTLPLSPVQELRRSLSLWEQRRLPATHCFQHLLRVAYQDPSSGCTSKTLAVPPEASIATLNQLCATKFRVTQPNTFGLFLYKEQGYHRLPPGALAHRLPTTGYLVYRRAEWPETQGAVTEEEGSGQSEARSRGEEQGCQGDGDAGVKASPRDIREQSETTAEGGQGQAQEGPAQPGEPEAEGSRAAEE
Rce1 inhib – blocks yeast Ras-converting enzyme; AID 2563; yeast membranes, quenched prenylated peptide cleavage fluorescence; calls only; actives 0.27% (n = 290,000);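 active = fall in fluorescence gain of 50% or more versus controls, with final raw signal at or below 3038400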
SKN-1 inh – inhibitors of C. elegans SKN-1; actives 0.49% (n = 360,000); C. elegans VP596 Pgst-4::GFP/RFP ratio, acrylamide-induced, 24 h; inhibition, % at 21.8 µM;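 active = interference check ratio from 0.5 to 1.5 plus GFP to RFP signal ratio inhibition reaching or exceeding a fixed threshold, cut at about 30% in these data, passing the limit was not always enough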
GRK2 inh – human GRK2 inhibition via aptamer displacement; P25098; bead flow cytometry, FAM-aptamer displacement from GRK2; inhibition of aptamer binding, % at 10 µM; actives 0.59% (n = 330,000); AID 488847;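 active = inhibition of aptamer binding above 40%, roughly 3 SD of noise, on plates passing a quality check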;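 note: median bead fluorescence of bound FAM aptamer so fluorescent compounds give negative values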
Myeloid diff – promotes myeloid progenitor differentiation; AID 651706; calls only; actives 2% (n = 2,300); shares compounds with Myeloid diff 2; ER-HoxA9 myeloid progenitors, GFP/Mac1 double-positive flow;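 active = share of green or green-and-red cells above 9 and 9% in run 1 or 4 and 3% in run 2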
GFP autofluor – flagged as fluorescent in myeloid differentiation counter-screen | shares compounds with Myeloid diff 2 | ER-HoxA9 myeloid progenitors, no estrogen, GFP autofluorescence flow cytometry; vehicle wells 0%, positive control 100% | fluorescence response, % (concentration not given with the values) | actives 7.4% (n = 2,300) | AID 651707;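 active = over 5% cells positive for green fluorescent reporter, or over 2% positive for both it and APC stain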
Large screens that a line does not name were inactive (follow-up assays come after a bar, where shown).

COc1cc(CNC(=O)c2cccc(COc3ccc(Cl)cc3)c2)cc(OC)c1	none
Cn1c(C(=O)NCC2CCCO2)cc2c(=O)[nH]c3ccccc3c21 (centres undefined)	none | Myeloid diff inactive | GFP autofluor inactive
COc1ccc(-c2csc3ncn(-c4ccccc4OC)c(=O)c23)cc1OC	Myeloid diff 2 active | Myeloid diff inactive | GFP autofluor inactive
COc1ccc(NC(=O)CCN2CC(C)OC(C)C2)c(OC)c1 (centres undefined)	Myeloid diff 2 active | Myeloid diff inactive | GFP autofluor inactive
OC(CNCCCN1CCCCC1)COc1ccccc1 (centres undefined)	Myeloid diff 2 active | Myeloid diff inactive | GFP autofluor inactive
Cn1cc(CN2CCCC(C(=O)c3cc(F)ccc3F)C2)c2ccccc21 (centres undefined)	none
Cc1ccc(-c2cc(C(=O)NN=C3CCCC3)c3ccccc3n2)cc1	none | Myeloid diff inactive | GFP autofluor inactive
O=C(CNC(=O)c1ccccn1)N=Nc1c(O)[nH]c2ccccc12	none
Cc1cccc(NC(=S)NC(NC(=O)OCc2ccccc2)C(Cl)(Cl)Cl)c1 (centres undefined)	none | Myeloid diff inactive | GFP autofluor inactive
CC(=O)c1ccc(S(=O)(=O)N2CCN(C(=O)c3ccc(-n4nc(C)c(Cl)c4C)cc3)CC2)cc1	none (no result: Rce1 inhib) | Myeloid diff inactive | GFP autofluor inactive
O=C(NCc1ccco1)c1cc(S(=O)(=O)NC2CC2)ccc1Br	none (no result: Rce1 inhib)
Cc1ccc(S(=O)(=O)CCC(=O)OCC(=O)N2c3ccccc3CC2C)cc1 (centres undefined)	none
N#CCC(=O)Nc1ccc(C(=O)OCC(=O)Nc2ccc3ccccc3c2)cc1	none (no result: Rce1 inhib)
Cc1ccc(S(=O)(=O)N2CCCCC2)cc1C(=O)N(CCc1ccccc1)Cc1ccccc1	none
Cc1cccc(N2CCN(S(=O)(=O)c3c(C)[nH]c(=O)[nH]c3=O)CC2)c1C	none | Myeloid diff inactive | GFP autofluor inactive
CC(C)(C)C(=O)Nc1nc2c(s1)CN(Cc1ccccc1)CC2	none | Myeloid diff inactive | GFP autofluor inactive
O=C1C(Cc2ccccc2)Nc2ncnc(N3CCc4ccccc4C3)c2N1Cc1ccc(Br)cc1 (centres undefined)	none (no result: Myeloid diff 2, Rin1-Abl PPI inh, SKN-1 inh)
CCc1cccc(CC)c1NC(=O)NC1CCCCC1	Myeloid diff 2 active | Myeloid diff inactive | GFP autofluor inactive
O=C(NCc1ccccc1)C(C(=O)c1ccc(F)cc1)n1ccccc1=O (centres undefined)	none | Myeloid diff inactive | GFP autofluor inactive
CCS(=O)(=O)c1nc(S(=O)(=O)c2ccc(Cl)cc2)c(N2CCC3(CC2)OCCO3)s1	none | Myeloid diff active | GFP autofluor inactive
CCOc1ccc(OCCC(=O)Nc2ccccc2C(=O)NC2CC2)cc1	none (no result: T cell modulator, Rce1 inhib, GRK2 inh)
O=C(COc1ccc(-n2cnnn2)cc1)Nc1ccc(F)c(F)c1	none (no result: Rce1 inhib) | Myeloid diff inactive | GFP autofluor inactive
CCOc1ccccc1OC(=O)c1ccco1	none | Myeloid diff inactive | GFP autofluor inactive
C[C@H](CO)N1C[C@H](C)[C@@H](CN(C)S(=O)(=O)c2cccc(F)c2)Oc2ncc(Br)cc2C1=O	none (no result: T cell modulator, Rce1 inhib, GRK2 inh)
COC(=O)[C@]1(C)N[C@H](CN(C)S(=O)(=O)c2ccc(C(C)(C)C)cc2)[C@@H]2C(=O)N(C)C(=O)[C@@H]21	none (no result: Rin1-Abl PPI inh, Rce1 inhib)
COc1cc(C)nc(NS(=O)(=O)c2ccc(C)cc2)n1	none | Myeloid diff inactive | GFP autofluor inactive
CCCS(=O)(=O)NC(=O)C1(C)CCN(C(=O)c2cccnc2Oc2ccccc2)C1 (centres undefined)	none (no result: T cell modulator, Rce1 inhib, GRK2 inh)
Cn1c2ccccc2c(=O)c2ccc(NCc3ccc4c(c3)OCO4)cc21	Myeloid diff 2 active (no result: T cell modulator, Rce1 inhib, GRK2 inh) | Myeloid diff inactive | GFP autofluor inactive
CCc1ccc(-c2cc3c(=O)n(CC(=O)NCCN4CCCCC4C)nc(C)n3n2)cc1 (centres undefined)	none
CC(=O)Nc1ccc(NC(=O)CCn2c(=O)oc3ccccc32)cc1	none
O=c1c2nncn2c2cccnc2n1CCNc1ncc(C(F)(F)F)cc1Cl	none
COC(=O)C1=C(C)N(CCCC(=O)O)C(=O)NC1c1cc2c(cc1[N+](=O)[O-])OCO2 (centres undefined)	none (no result: T cell modulator, GRK2 inh)
O=[N+]([O-])c1ccc(/C=N/Nc2ncccc2[N+](=O)[O-])s1	none | Myeloid diff inactive | GFP autofluor inactive
COc1cc2cc(CCOC(=O)CCCC(=O)O)oc(=O)c2cc1OC	none (no result: Rce1 inhib)
